Experimental findings from ChEMBL document CHEMBL4270668, “Design, Synthesis, Molecular Dynamics Simulation, and Functional Evaluation of a Novel Series of 26RFa Peptide Analogues Containing a Mono- or Polyalkyl Guanidino Arginine Derivative” (J Med Chem, 2018) are described below.

The source made the active and inactive calls. The rule behind the calls is not given here. Starred links: 1 amine or outer side, 2 acyl side, 3 side chain; linkers in the order of their positions; H or OH if unused. Non-standard residues stand in square brackets, D forms with d. Residues, ends and D or L forms follow the SMILES beside them. X25 = C/N=C(/NCCCC[C@H](N[*:1])C(=O)[*:2])N(C)C; X1 = C/N=C(\NCCC[C@H](N[*:1])C(=O)[*:2])N(C)C; Arg(Me2a) = CN(C)C(=N)NCCC[C@H](N)C(=O)O; Arg(Me) = CNC(=N)NCCC[C@H](N)C(=O)O A value given as a limit tells only on which side of the number the result lay.

The target of assay [1] is T1, Pyroglutamylated RF-amide peptide receptor (Homo sapiens, UniProt Q96P65).
T1 sequence (Q96P65 whole entry): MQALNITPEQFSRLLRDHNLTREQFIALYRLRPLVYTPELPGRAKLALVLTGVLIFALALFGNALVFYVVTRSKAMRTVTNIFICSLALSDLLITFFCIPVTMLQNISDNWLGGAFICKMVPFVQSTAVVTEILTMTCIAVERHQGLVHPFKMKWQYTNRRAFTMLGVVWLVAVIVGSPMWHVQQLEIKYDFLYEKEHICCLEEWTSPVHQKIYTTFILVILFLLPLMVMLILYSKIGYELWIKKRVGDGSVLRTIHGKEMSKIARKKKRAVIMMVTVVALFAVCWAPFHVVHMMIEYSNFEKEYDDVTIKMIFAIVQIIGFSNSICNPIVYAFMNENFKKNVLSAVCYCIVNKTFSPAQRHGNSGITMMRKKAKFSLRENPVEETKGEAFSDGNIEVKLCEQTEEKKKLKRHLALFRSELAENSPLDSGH
Description: Agonist activity at human QRFPR expressed in CHO cells co-expressing Galpha16 assessed as increase Ca2+ mobilization after 3 mins by Fluo-4 AM-based scanning fluorometery. It counts as functional, cell-based. The method in brief: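 CHO-Gα16 cells stably expressing human QRFPR, seeded at 40,000 cells/well 24 h ahead. Loaded 1 h with 2 µM Fluo-4 AM plus 0.01% pluronic acid, washed, then 30 min in HBSS with 2.5 mM probenecid and 5 mM HEPES. Compounds added at final 10^-11 to 10^-5 M; fluorescence recorded 3 min on a scanning fluorometer. EC50 from sigmoidal variable-slope fits, ≥3 experiments in triplicate.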
(Calcium assays in cells follow changes in intracellular calcium, usually with a dye or a luminescent sensor.)

Assay [2] addresses T1, Pyroglutamylated RF-amide peptide receptor. In words: Antagonist activity at human QRFPR expressed in CHO cells co-expressing Galpha16 assessed as inhibition of 26RFa-induced Ca2+ mobilization preincubated for 15 mins followed by agonist addition measured after 3 mins by Fluo-4 AM-based scanning fluorometery. Type of assay: functional, cell-based. The essentials:
(§1)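 CHO-Gα16-hQRFPR cells loaded 1 h with 2 µM Fluo-4 AM, then incubated 15 min with graded compound. A 10^-7 M final 26RFa pulse was given during recording. Background subtracted, baseline normalized to 100%, peak fluorescence taken per concentration. IC50 from sigmoidal variable-slope fits, ≥3 experiments in triplicate. Maximal effect at 10^-4 M expressed as % inhibition of the 26RFa (10^-7 M) response.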

Assay [3] addresses T2, Pyroglutamylated RF-amide peptide receptor (Homo sapiens) (UniProt Q96P65).
T2 sequence (whole entry): T1 sequence (Q96P65 whole entry)
Description: Antagonist activity at human QRFPR expressed in CHO cells co-expressing Galpha16 assessed as inhibition of 26RFa-induced Ca2+ mobilization at 100 uM preincubated for 15 mins followed by agonist addition measured after 3 mins by Fluo-4 AM-based scanning fluorometery relative to 26RFa (20 to 26 residues). It counts as functional, cell-based. The essentials: as §1

Assay [4] concerns Mus musculus. In words: Induction of insulin-induced hypoglycemia in C57Bl/6J mouse at 148 ug/kg, ip measured up to 90 mins post insulin injection by insulin tolerance test. It counts as functional, organism-based. The method in brief:
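Mice fasted 6 h with water available, then given i.p. human insulin 0.75 U/kg together with peptide 148 µg/kg (equimolar to 26RFa) or vehicle. Tail-vein plasma glucose read by glucometer at 0, 15, 30, 60 and 90 min. At least eight animals per group; two-way ANOVA with Tukey post-test.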

The subject of assay [5] is Mus musculus. Description: Induction of insulin-induced hypoglycemia in C57Bl/6J mouse at 148 ug/kg, ip measured after 90 mins post insulin injection by insulin tolerance test. Type of assay: functional, organism-based. As to conditions: 741 ug/kg, in the assay text read “741 ug/kg” for “148 ug/kg”.
Assay [6] deals with T2, Pyroglutamylated RF-amide peptide receptor (Homo sapiens). In words: Antagonist activity at human QRFPR expressed in CHO cells co-expressing Galpha16 assessed as inhibition of 26RFa-induced Ca2+ mobilization at 10 uM preincubated for 30 mins followed by agonist addition measured after 3 mins by Fluo-4 AM-based scanning fluorometery. Type of assay: functional, cell-based. The essentials: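 One-dose screen in CHO-Gα16 cells stably expressing human QRFPR, Fluo-4 AM loaded. Cells incubated 30 min with analogue at 10^-5 M, then challenged with 26RFa at 10^-7 M during fluorescence recording. Response normalized to 26RFa alone in HBSS.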

Assay [7] deals with Mus musculus. In words: Induction of insulin-induced hypoglycemia in C57Bl/6J mouse at 500 ug/kg, ip measured up to 90 mins post insulin injection by insulin tolerance test. It counts as functional, organism-based. The essentials:
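Mice fasted 6 h, then given i.p. insulin 0.75 U/kg with 26RFa 500 µg/kg, or phosphate buffer as vehicle. Tail-vein plasma glucose measured by glucometer at 0, 15, 30, 60 and 90 min. n = 8 per group; two-way ANOVA with Tukey post-test.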

Broadly, the EC50 is the concentration that produces a half-maximal response. What is called IC50 is the concentration that gives 50% inhibition. As to `CN(C)C(=N)NCCC[C@H](NC(=O)[C@H](Cc1ccccc1)NC(=O)[C@H](CO)NC(=O)[C@H](Cc1ccccc1)NC(=O)CNC(=O)CN)C(=O)N[C@@H](Cc1ccccc1)C(N)=O` (H-GGFSF[Arg(Me2a)]F-NH2), the EC50 in assay [1] was over 100000 nM. Also, the IC50 in assay [2] stood at 6.06 µM. The Imax in assay [3] is 80%.

For `CNC(=N)NCCC[C@H](NC(=O)[C@H](Cc1ccccc1)NC(=O)[C@H](CO)NC(=O)[C@H](Cc1ccccc1)NC(=O)CNC(=O)CN)C(=O)N[C@@H](Cc1ccccc1)C(N)=O` (H-GGFSF[Arg(Me)]F-NH2), in the assay on Mus musculus [4], the result was inactive. Moreover, the EC50 in assay [1] was 66.4 nM. Besides, the outcome in the assay with Mus musculus [5] was Active.

The term inhibition denotes the drop in the measured response relative to a control, in per cent. `C/N=C(\NCCC[C@H](NC(=O)[C@H](Cc1ccccc1)NC(=O)[C@H](CO)NC(=O)[C@H](Cc1ccccc1)NC(=O)CNC(=O)CN)C(=O)N[C@@H](Cc1ccccc1)C(N)=O)N(C)C` (H-GGFSF[X1]F-NH2): the EC50 in assay [1] was over 100000 nM. In assay [2], the 50% inhibitory concentration (IC50) was 8.25 µM. For the same molecule, in assay [6], the inhibition is 47%. For the same molecule, the Imax in assay [3] amounted to 87.5%.

With `C/N=C(/NCCCC[C@H](NC(=O)[C@H](Cc1ccccc1)NC(=O)[C@H](CO)NC(=O)[C@H](Cc1ccccc1)NC(=O)CNC(=O)CN)C(=O)N[C@@H](Cc1ccccc1)C(N)=O)N(C)C` (H-GGFSF[X25]F-NH2), the EC50 in assay [1] is over 100000 nM. The IC50 in assay [2] was over 100 µM.

Regarding H-VGTALGSLAEELNGYNRKKGGFSFRF-NH2, the EC50 in assay [1] is 46 nM. The outcome in the assay with Mus musculus [7] was Active.
